In ChEMBL document CHEMBL4190396, “Discovery of Novel Small-Molecule Inhibitors of NF-κB Signaling with Antiinflammatory and Anticancer Properties” (J Med Chem, 2018):
Activity calls are given as the source filed them. The calls are words filed in the database; no cut-off is given here.

The compounds below were run against T1, Toll-like receptor 7 (Homo sapiens) (UniProt Q9NYK1) (assay: Inhibition of human TLR7 expressed in HEK293 cells assessed as decrease in R848-induced NF-kappaB activation-mediated SEAP production at 30 uM after 24 hrs by Quanti-blue-based assay relative to control).
T1 sequence (whole entry): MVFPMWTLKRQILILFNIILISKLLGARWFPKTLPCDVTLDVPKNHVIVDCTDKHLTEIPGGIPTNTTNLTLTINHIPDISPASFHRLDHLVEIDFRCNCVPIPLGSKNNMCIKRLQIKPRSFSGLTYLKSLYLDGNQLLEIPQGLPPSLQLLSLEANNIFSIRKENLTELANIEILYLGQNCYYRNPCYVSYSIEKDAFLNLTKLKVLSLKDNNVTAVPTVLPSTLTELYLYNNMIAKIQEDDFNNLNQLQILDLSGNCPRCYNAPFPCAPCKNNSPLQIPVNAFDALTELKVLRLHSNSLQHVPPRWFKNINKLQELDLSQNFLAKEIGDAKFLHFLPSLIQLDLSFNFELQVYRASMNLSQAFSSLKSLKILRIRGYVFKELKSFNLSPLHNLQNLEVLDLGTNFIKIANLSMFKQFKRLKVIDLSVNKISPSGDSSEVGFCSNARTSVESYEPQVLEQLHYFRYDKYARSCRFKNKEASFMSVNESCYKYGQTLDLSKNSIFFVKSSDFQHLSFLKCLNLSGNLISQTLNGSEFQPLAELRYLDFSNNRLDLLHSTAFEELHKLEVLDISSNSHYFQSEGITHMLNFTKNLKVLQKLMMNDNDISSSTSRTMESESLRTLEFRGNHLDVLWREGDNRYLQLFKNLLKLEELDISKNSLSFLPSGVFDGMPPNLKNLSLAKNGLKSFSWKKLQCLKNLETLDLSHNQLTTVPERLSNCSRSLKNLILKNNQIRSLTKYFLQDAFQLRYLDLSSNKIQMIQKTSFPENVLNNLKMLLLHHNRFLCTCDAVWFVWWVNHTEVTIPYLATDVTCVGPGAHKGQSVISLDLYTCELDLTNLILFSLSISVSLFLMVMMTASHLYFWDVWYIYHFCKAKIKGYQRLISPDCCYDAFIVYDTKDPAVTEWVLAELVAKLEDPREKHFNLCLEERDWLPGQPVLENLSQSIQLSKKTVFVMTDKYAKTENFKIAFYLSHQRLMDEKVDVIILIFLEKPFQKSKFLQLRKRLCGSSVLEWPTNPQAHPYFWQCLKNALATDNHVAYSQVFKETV
Type: cell-based

Row | inhibition | SMILES
1 | Active | Cc1nc(C(=O)NNC(=O)c2ccc(Cl)cc2)cs1
2 | Active | Nc1nccnc1C(=O)NNC(=O)c1cccc(C(F)(F)F)c1

The compounds below were run against T1, Toll-like receptor 7 (Homo sapiens) (assay: Inhibition of human TLR7 expressed in HEK293 cells assessed as decrease in R848-induced NF-kappaB activation-mediated SEAP production at 40 uM after 24 hrs by Quanti-blue-based assay relative to control).
Type: cell-based
Summary of the method: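 Screening mode: HEK hTLR7 cells, 20,000/well in duplicate, stimulated with R848 1 µg/mL, library compounds at 40 µM; triptolide 40 nM positive control, 0.4% DMSO negative control; SEAP read by QUANTI-Blue.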

Row | inhibition [%] | SMILES
3 | 88 | O=C(NNC(=O)c1ccccn1)c1cccc(C(F)(F)F)c1
4 | 18 | Cc1nc(C(=O)NNC(=O)c2cccc(O)c2)cs1
5 | 24 | COc1cccc(C(=O)NNC(=O)c2csc(C)n2)c1
6 | 13 | O=C(NNC(=O)c1cc2ccccc2[nH]1)c1ccc(Cl)cc1
7 | 19.5 | Cc1nc(C(=O)NNC(=O)c2ccncc2)cs1
8 | 9 | COC(=O)c1cccc(C(=O)NNC(=O)c2csc(C)n2)c1
9 | 76 | O=C(NNC(=O)c1ccccn1)c1ccc(Cl)cc1
10 | 79.8 | O=C(NNC(=O)c1ccccn1)c1ccc(OC(F)(F)F)cc1
11 | 30.6 | Cc1nc(C(=O)NNC(=O)c2cccc(Br)c2)cs1
12 | 33 | O=C(NNC(=O)c1csc(-c2ccncc2)n1)c1ccccn1
13 | 85.4 | O=C(NNC(=O)c1ccccn1)c1ccc(C(F)(F)F)cc1
14 | 86 | O=C(NNC(=O)c1csc(-c2cccnc2)n1)c1ccccn1
15 | 96.5 | O=C(NNC(=O)c1ncccc1O)c1ccc(OC(F)(F)F)cc1
16 | 6.4 | Cc1nc(C(=O)NNC(=O)c2cccc(C#N)c2)cs1
17 | 40 | Cc1nc(C(=O)NNC(=O)c2cccc(Cl)c2)cs1
18 | 26 | Cc1nc(C(=O)NNC(=O)c2cccc(OC(F)(F)F)c2)cs1
19 | 51 | Cc1nc(C(=O)NNC(=O)c2ccc(Cl)cc2)cs1
20 | 82.3 | O=C(NNC(=O)c1ccccn1)c1ccc(Br)cc1
21 | 6 | Cc1nc(C(=O)NNC(=O)c2ccccc2Cl)cs1
22 | 21.1 | Cc1nc(C(=O)NNC(=O)c2cccc(F)c2)cs1
23 | 94.2 | CC(C)c1nc(C(=O)NNC(=O)c2ccccn2)cs1
24 | 73 | Cc1nc(C(=O)NNC(=O)c2ccccn2)cs1
25 | 98.8 | O=C(NNC(=O)c1csc(-c2ccccc2)n1)c1ccccn1
26 | 21 | Cc1nc(C(=O)NNC(=O)c2cccnc2)cs1
27 | 20.4 | COc1ccc(C(=O)NNC(=O)c2nccnc2N)cc1

Further lines, the compound ahead of its results:

Row | SMILES | inhibition [%]
28 | Cc1nc(C(=O)NNC(=O)c2cc(Cl)cc(Cl)c2)cs1 | 24
29 | O=C(NNC(=O)c1nccnc1Cl)c1cccc(C(F)(F)F)c1 | 19
30 | Nc1nccnc1C(=O)NNC(=O)c1ccc([N+](=O)[O-])cc1Cl | 23
31 | Nc1nccnc1C(=O)NNC(=O)c1ccccc1C(F)(F)F | 23
32 | O=C(NNC(=O)c1ncccc1O)c1ccc(Cl)cc1 | 81
33 | O=C(NNC(=O)c1cnccn1)c1cccc(C(F)(F)F)c1 | 29
34 | Nc1nccnc1C(=O)NNC(=O)c1ccc(OC(F)(F)F)cc1 | 72
35 | N#Cc1ccc(C(=O)NNC(=O)c2nccnc2N)cc1 | 15
36 | CCCC1Nc2nccnc2C(=O)N1NC(=O)c1cccc(C(F)(F)F)c1 (configuration not stated) | 21
37 | CC(C)c1cc(C(=O)NNC(=O)c2ccc(Cl)cc2)[nH]n1 | 11
38 | O=C(NNC(=O)c1ncccc1O)c1cccc(C(F)(F)F)c1 | 96
39 | Nc1nccnc1C(=O)NNC(=O)c1ccc(F)cc1F | 26
40 | Nc1nccnc1C(=O)NNC(=O)c1c(Cl)cccc1Cl | 28
41 | Cc1nc(C(=O)NNC(=O)c2cccc(C(F)(F)F)c2)cs1 | 31
42 | Nc1ncc(Br)nc1C(=O)NNC(=O)c1cccc(C(F)(F)F)c1 | 18.2
43 | Cc1ncc(C(=O)NNC(=O)c2ccc(Cl)cc2)s1 | 17

Row | SMILES | inhibition [%]
44 | O=C(NNC(=O)c1nccs1)c1ccc(Cl)cc1 | 24
45 | Nc1nccnc1C(=O)NNC(=O)c1cccnc1 | 12
46 | Nc1ncccc1C(=O)NNC(=O)c1cccc(C(F)(F)F)c1 | 22
47 | Cc1ccc2c(Cl)c(C(=O)NNC(=O)c3ccc(Cl)cc3)sc2c1 | 16.7
48 | COC(=O)c1ccc(C(=O)NNC(=O)c2nccnc2N)cc1 | 18
49 | Nc1nccnc1C(=O)NNC(=O)c1ccc(Br)cc1 | 36.2
50 | Nc1nccnc1C(=O)NNC(=O)c1ccc(C(F)(F)F)cc1 | 79
51 | Nc1nccnc1C(=O)NNC(=O)c1ccc(Cl)cc1 | 42
52 | Nc1nccnc1C(=O)NNC(=O)c1cccc(C(F)(F)F)c1 | 68
53 | O=C(NNC(=O)c1ncccc1O)c1ccc(C(F)(F)F)cc1 | 97.4
54 | O=C(NNC(=O)c1ncccc1O)c1ccc(Br)cc1 | 96.2
55 | Nc1cccnc1C(=O)NNC(=O)c1cccc(C(F)(F)F)c1 | 83.1
56 | Nc1nccnc1C(=O)NNC(=O)c1ccc(O)cc1 | 17.7
57 | Nc1ncc(Cl)nc1C(=O)NNC(=O)c1cccc(C(F)(F)F)c1 | 21
58 | CCCCCCNC(=O)c1ccc(C(=O)NNC(=O)c2nccnc2N)cc1 | 17

What follows are compounds tested against T1, Toll-like receptor 7 (Homo sapiens) (assay: Inhibition of human TLR7 expressed in HEK293 cells assessed as decrease in R848-induced NF-kappaB activation-mediated SEAP production at 5 uM after 24 hrs by Quanti-blue-based assay relative to control).
Type: cell-based

Row | inhibition [%] | SMILES
59 | 96.7 | O=C(NNC(=O)c1csc(-c2cccc(C(F)(F)F)c2)n1)c1ccccn1
60 | 91 | O=C(NNC(=O)c1csc(-c2ccc(Cl)cc2)n1)c1ccccn1
61 | 79 | O=C(NNC(=O)c1csc(-c2cccc(F)c2)n1)c1ccccn1
62 | 80.3 | COc1ccc(-c2nc(C(=O)NNC(=O)c3ccccn3)cs2)cc1
63 | 99.9 | O=C(NNC(=O)c1csc(-c2cccc(Cl)c2Cl)n1)c1ccccn1
64 | 93.1 | CN(C)c1ccc(-c2nc(C(=O)NNC(=O)c3ccccn3)cs2)cc1
65 | 99.1 | O=C(NNC(=O)c1csc(-c2cc(Cl)cc(Cl)c2)n1)c1ccccn1
66 | 91.9 | CCc1ccc(-c2nc(C(=O)NNC(=O)c3ccccn3)cs2)cc1
67 | 93.7 | O=C(NNC(=O)c1csc(-c2cccc(Cl)c2)n1)c1ccccn1
68 | 96.1 | O=C(NNC(=O)c1csc(-c2ccc(C(F)(F)F)cc2)n1)c1ccccn1
69 | 97.6 | O=C(NNC(=O)c1csc(-c2cccc(Br)c2)n1)c1ccccn1
70 | 66 | COc1ccc(-c2nc(C(=O)NNC(=O)c3ccccn3)cs2)cc1OC
71 | 88.2 | Cc1ccc(-c2nc(C(=O)NNC(=O)c3ccccn3)cs2)cc1
72 | 65 | O=C(NNC(=O)c1csc(-c2ccc(F)cc2)n1)c1ccccn1
